Laboratory results published in ChEMBL document CHEMBL1138352, “On the intractability of estrogen-related receptor alpha as a target for activation by small molecules” (J Med Chem, 2007).
Active and inactive are the calls of the source. No cut-off for these calls is given here.

Tests used:
[1] = target: T1, Steroid hormone receptor ERR1 (Homo sapiens) (UniProt P11474); assay: Activity at human ERRalpha expressed in HeLa cells assessed as estrogen response element activation at 50 uM after 24 ro 30 hrs by luciferase reporter gene assay; format: cell-based
T1 sequence (whole entry): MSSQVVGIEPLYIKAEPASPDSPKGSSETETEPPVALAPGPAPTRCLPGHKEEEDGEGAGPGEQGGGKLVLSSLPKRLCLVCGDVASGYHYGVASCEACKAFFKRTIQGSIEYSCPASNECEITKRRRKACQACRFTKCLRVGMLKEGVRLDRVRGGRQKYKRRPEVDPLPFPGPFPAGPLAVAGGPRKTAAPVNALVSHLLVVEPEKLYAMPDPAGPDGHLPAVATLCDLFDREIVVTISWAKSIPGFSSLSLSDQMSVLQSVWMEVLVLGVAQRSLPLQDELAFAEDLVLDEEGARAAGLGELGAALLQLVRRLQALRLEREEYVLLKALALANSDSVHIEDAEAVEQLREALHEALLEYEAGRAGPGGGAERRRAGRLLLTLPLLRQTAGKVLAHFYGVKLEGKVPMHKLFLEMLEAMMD
Outline: (§1)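 HeLa cells were co-transfected with an expression vector for human ERRα (wild type, or the F272A point mutant for line 1) and a luciferase reporter driven by a triple repeat of an estrogen response element. Luciferase activity in compound-exposed cells was compared with vehicle-treated cells.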

[2] = target: T2, Estrogen-related receptor gamma (Homo sapiens) (UniProt P62508); assay: Effect on interaction between ERRgamma ligand binding domain and RIP140 by FRET assay
T2 sequence (whole entry): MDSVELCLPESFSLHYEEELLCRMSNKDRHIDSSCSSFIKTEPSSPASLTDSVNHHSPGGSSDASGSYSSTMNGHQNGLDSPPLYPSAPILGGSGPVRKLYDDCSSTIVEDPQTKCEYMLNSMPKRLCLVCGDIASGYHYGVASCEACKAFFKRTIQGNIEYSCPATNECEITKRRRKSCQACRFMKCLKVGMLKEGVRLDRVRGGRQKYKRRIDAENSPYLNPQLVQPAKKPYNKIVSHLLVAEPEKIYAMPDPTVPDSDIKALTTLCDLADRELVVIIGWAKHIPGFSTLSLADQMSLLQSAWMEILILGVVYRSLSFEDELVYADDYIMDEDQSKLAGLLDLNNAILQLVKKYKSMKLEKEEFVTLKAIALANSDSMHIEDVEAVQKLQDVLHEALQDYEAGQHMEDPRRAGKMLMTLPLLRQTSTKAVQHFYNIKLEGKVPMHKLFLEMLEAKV

[3] = target: T1, Steroid hormone receptor ERR1 (Homo sapiens); assay: Effect on interaction between ERRalpha ligand binding domain and RIP140 at 30 uM by FRET assay
HeLa [4] = assay: Activity at human ERRalpha F272A mutant expressed in HeLa cells assessed as estrogen response element activation after 24 to 30 hrs by luciferase reporter gene assay; format: cell-based; outline: as §1
HeLa [5] = assay: Activity at human ERRalpha F272A mutant expressed in HeLa cells assessed as estrogen response element activation at 10 uM after 24 to 30 hrs by luciferase reporter gene assay; format: cell-based
Outline: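 HeLa cells transiently co-transfected with an expression vector for human ERRα (F272A point mutant) and a luciferase reporter carrying a triple repeat of the estrogen response element. Cells were exposed to compound, and luciferase activity was read relative to vehicle-treated cells.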

Q: How did the Activity [1] turn out when CC(C)(C)CNC(=O)c1ccc(O)cc1 was run?
A: inactive

Q: What about the Activity [2] of the same compound?
A: inactive

Q: What about the Activity [3] of the same compound?
A: inactive

Q: With CCCCNC(=O)c1ccc(O)cc1 as the compound, how does the Activity [1] read?
A: inactive

Q: What about the Activity [2] of the same compound?
A: inactive

Q: What about the Activity [3] of the same compound?
A: inactive

Q: For CC(C)c1ccc(/C=N/NC(=O)c2ccc(O)cc2)cc1, which Activity (HeLa [4]) is on record?
A: inactive

Q: How did the Activity [1] turn out when CC(C)CNC(=O)c1ccc(O)cc1 was run?
A: inactive

Q: And the Activity (HeLa [5])?
A: inactive

Q: What about the Activity [2] of the same compound?
A: inactive

Q: What about the Activity [3] of the same compound?
A: inactive

Q: With CCCCCNC(=O)c1ccc(O)cc1 as the compound, how does the Activity [1] read?
A: inactive

Q: What about the Activity [2] of the same compound?
A: inactive

Q: And the Activity [3]?
A: inactive

Q: With CC(C)CCNC(=O)c1ccc(O)cc1 as the compound, how does the Activity [1] read?
A: inactive

Q: What about the Activity [2] of the same compound?
A: inactive

Q: And the Activity [3]?
A: inactive

Q: With CCCCC/C=N/NC(=O)c1ccc(O)cc1 as the compound, how does the Activity [1] read?
A: inactive

Q: What about the Activity [2] of the same compound?
A: inactive

Q: What about the Activity [3] of the same compound?
A: inactive

Q: What does the source list for NC(=O)c1ccc(O)cc1?
A: Activity [1]: inactive; Activity [2]: inactive; Activity [3]: inactive

Q: For CN(C)CCc1c[nH]c2ccc(-c3cccc4ccccc34)cc12, which Activity (HeLa [5]) is on record?
A: inactive

Q: For CCC(C)C(C)/C=N/NC(=O)c1ccc(O)cc1 (configuration not stated), which Activity [1] is on record?
A: inactive

Q: And the Activity [2]?
A: inactive

Q: What about the Activity [3] of the same compound?
A: inactive

Q: C=C(/C=N/NC(=O)c1ccc(O)cc1)CC was tested. Which Activity [1] did it give?
A: inactive

Q: And the Activity [2]?
A: inactive

Q: And the Activity [3]?
A: inactive

Q: For CNC(=O)c1ccc(O)cc1, which Activity [1] is on record?
A: inactive

Q: And the Activity [2]?
A: inactive

Q: And the Activity [3]?
A: inactive

Q: With C=CCC/C=N/NC(=O)c1ccc(O)cc1 as the compound, how does the Activity [1] read?
A: inactive

Q: What about the Activity [2] of the same compound?
A: inactive

Q: And the Activity [3]?
A: inactive

Q: Which results are given for C=C(C)CNC(=O)c1ccc(O)cc1?
A: Activity [1]: inactive; Activity [2]: inactive; Activity [3]: inactive

Q: For CC(C)/C=N/NC(=O)c1ccc(O)cc1, which Activity [1] is on record?
A: inactive

Q: And the Activity [2]?
A: inactive

Q: And the Activity [3]?
A: inactive

Q: What does the source list for CCC(C)/C=N/NC(=O)c1ccc(O)cc1 (configuration not stated)?
A: Activity [1]: inactive; Activity [2]: inactive; Activity [3]: inactive

Q: For CCCNC(=O)c1ccc(O)cc1, which Activity [1] is on record?
A: inactive

Q: And the Activity [2]?
A: inactive

Q: What about the Activity [3] of the same compound?
A: inactive

Q: With CC(C)NC(=O)c1ccc(O)cc1 as the compound, how does the Activity [1] read?
A: inactive

Q: What about the Activity [2] of the same compound?
A: inactive

Q: And the Activity [3]?
A: inactive

Q: Which results are given for CC/C=N/NC(=O)c1ccc(O)cc1?
A: Activity [1]: inactive; Activity [2]: inactive; Activity [3]: inactive

Q: Which Activity [1] does the source give for CCNC(=O)c1ccc(O)cc1 here?
A: inactive

Q: What about the Activity [2] of the same compound?
A: inactive

Q: And the Activity [3]?
A: inactive
